Paper PMC4980839 (Archiv der Pharmazie, 2010)
Like-named read-outs stand apart in the source and are kept apart here.

Assays:
Type in all cases: biochemical
[1] = target: human PDE5 (Homo sapiens, UniProt O76074); assay: PDE5 inhibition, IMAP fluorescence polarization phosphodiesterase assay; conditions: for inhibition at 50 µM: read-out: % cGMP inhibition (50 μM)
[2] = target: PDE4B (Homo sapiens, UniProt Q07343); assay: PDE4B inhibition
[3] = target: PDE3B (Homo sapiens, UniProt Q13370); assay: PDE3B inhibition
Procedure, shortened: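 Reaction started with a substrate solution of 50 nM TAMRA-cGMP and/or Fl-cAMP. Run 60 min at room temperature, stopped with IMAP binding solution. Hydrolysis read as fluorescence polarization (TAMRA 530–590 nm).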

[4] = target: PDE11A (Homo sapiens, UniProt Q9HCR9); assay: PDE11A inhibition
[5] = read-out: IC50 PDE3B cGMP, cGMP as substrate

PDE3B, sequence (Q13370 592-1112 limits assumed): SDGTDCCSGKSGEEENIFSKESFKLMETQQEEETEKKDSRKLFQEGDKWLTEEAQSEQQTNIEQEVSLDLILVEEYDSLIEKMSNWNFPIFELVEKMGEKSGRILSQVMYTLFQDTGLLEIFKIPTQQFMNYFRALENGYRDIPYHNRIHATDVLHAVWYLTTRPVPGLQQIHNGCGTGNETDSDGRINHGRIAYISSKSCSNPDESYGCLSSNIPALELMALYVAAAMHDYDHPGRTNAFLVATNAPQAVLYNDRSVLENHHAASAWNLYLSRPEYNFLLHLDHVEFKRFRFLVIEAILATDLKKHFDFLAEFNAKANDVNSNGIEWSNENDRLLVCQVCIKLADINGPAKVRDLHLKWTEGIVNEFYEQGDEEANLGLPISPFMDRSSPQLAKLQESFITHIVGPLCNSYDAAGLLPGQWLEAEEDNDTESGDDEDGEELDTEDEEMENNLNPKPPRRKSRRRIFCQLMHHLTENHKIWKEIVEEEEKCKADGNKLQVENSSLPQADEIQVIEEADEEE
PDE11A, sequence (Q9HCR9 whole entry): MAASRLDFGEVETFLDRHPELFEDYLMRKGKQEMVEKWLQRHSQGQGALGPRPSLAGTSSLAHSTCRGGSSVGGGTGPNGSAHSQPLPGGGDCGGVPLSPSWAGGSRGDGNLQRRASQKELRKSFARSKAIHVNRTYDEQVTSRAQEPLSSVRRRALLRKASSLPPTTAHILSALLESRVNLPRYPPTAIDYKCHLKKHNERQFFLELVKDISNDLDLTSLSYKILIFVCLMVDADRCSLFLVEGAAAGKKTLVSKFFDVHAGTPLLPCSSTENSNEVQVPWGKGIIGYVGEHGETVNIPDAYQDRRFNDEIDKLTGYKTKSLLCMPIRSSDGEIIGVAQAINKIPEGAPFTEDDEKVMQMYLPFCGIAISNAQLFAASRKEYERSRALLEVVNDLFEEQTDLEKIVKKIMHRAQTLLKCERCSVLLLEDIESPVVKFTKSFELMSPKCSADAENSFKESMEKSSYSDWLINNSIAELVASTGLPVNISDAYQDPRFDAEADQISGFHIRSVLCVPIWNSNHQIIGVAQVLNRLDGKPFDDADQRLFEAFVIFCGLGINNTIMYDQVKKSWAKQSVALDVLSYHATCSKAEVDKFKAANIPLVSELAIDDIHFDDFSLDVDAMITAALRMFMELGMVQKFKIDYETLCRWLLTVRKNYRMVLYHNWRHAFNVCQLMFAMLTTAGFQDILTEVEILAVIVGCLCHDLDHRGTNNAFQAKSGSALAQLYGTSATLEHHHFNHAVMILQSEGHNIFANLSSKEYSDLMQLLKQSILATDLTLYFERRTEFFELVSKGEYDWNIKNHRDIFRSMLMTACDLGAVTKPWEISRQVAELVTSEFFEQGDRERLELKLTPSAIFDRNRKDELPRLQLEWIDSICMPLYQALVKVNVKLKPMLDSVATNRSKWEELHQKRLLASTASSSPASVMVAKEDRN
PDE4B, sequence (Q07343 whole entry): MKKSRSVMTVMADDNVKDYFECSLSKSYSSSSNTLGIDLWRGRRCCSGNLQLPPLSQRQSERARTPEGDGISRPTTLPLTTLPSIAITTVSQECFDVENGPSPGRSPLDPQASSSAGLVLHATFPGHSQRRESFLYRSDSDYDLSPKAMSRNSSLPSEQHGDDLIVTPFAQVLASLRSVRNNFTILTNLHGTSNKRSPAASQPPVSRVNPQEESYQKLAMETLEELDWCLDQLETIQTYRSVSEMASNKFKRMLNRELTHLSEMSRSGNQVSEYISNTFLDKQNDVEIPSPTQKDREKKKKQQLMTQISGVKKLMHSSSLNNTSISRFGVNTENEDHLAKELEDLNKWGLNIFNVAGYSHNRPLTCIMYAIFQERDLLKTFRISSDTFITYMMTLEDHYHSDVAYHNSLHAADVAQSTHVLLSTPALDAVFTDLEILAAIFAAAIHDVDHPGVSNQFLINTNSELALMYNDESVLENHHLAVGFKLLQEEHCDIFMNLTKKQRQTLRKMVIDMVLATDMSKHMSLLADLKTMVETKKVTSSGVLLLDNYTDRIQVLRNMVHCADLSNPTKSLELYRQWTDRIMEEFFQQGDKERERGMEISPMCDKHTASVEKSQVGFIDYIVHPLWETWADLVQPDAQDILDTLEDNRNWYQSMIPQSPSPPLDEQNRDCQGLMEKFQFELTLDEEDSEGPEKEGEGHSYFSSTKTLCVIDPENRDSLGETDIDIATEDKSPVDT

Row | Structure (SMILES) | inhibition at 50 µM [1] | other results
1 | CCN1CC(=O)N2[C@H](c3ccc(Cl)cc3)c3[nH]c4ccccc4c3C[C@@H]2C1=O [XXI, (6R,12aR)-2-Ethyl-6-(4-chlorophenyl)-2,3,6,7,12,12a-hexahydropyrazino[1’,2’:1,6]pyrido[3,4-b]indole-1,4-dione] | 102% | IC50 [2]: > 50000 nM; IC50 [3]: > 50000 nM; IC50 [3, 5]: > 50000 nM; IC50 ([4]; IC50 PDE11A cAMP, cAMP as substrate): 706 nM; IC50 ([4]; IC50 PDE11A cGMP, cGMP as substrate): 157 nM; Selectivity index IC50 (PDE11/PDE5) cGMP/cGMP ([4]; PDE11A with cGMP versus PDE5 with cGMP): 52.3; potency compared with tadalafil ([1]; PDE5 IC50 relative to tadalafil): two-fold; IC50 ([1]; read-out: IC50 PDE5A, Table 5 PDE panel): 3 nM
2 | CC(C)(C)N1CC(=O)N2[C@H](c3ccc(Cl)cc3)c3[nH]c4ccccc4c3C[C@H]2C1=O [XXVIII, (6R,12aS)-2-tert-Butyl-6-(4-chlorophenyl)-2,3,6,7,12,12a-hexahydropyrazino[1’,2’:1,6]pyrido[3,4-b]indole-1,4-dione] | 55% | –
3 | O=C1[C@H]2Cc3c([nH]c4ccccc34)[C@H](c3ccc(Cl)cc3)N2C(=O)N1c1ccc(Cl)cc1 [XIV, (5S,11aR)-2,5-Bis(4-chlorophenyl)-5,6,11,11a-tetrahydro-1H-imidazo[1’,5’:1,6]pyrido[3,4-b]indole-1,3(2H)-dione] | 29% | –
4 | CC(C)(C)N1C(=O)[C@H]2Cc3c([nH]c4ccccc34)[C@@H](c3ccc(Cl)cc3)N2C1=O [IX, (5R,11aR)-2-tert-Butyl-5-(4-chlorophenyl)-5,6,11,11a-tetrahydro-1H-imidazo[1’,5’:1,6]pyrido[3,4-b]indole-1,3(2H)-dione] | 100% | IC50 [1]: 600 nM
5 | CC(C)(C)N1C(=O)[C@H]2Cc3c([nH]c4ccccc34)[C@H](c3ccc(Cl)cc3)N2C1=O [X, (5S,11aR)-2-tert-Butyl-5-(4-chlorophenyl)-5,6,11,11a-tetrahydro-1H-imidazo[1’,5’:1,6]pyrido[3,4-b]indole-1,3(2H)-dione] | 54% | –
6 | CN1CC(=O)N2[C@H](c3ccc4c(c3)OCO4)c3[nH]c4ccccc4c3C[C@@H]2C1=O [Tadalafil, reference compound] | – | IC50 [3]: > 50000 nM; IC50 [3, 5]: > 50000 nM
7 | CC(C)(C)N1CC(=O)N2[C@@H](c3ccc(Cl)cc3)c3[nH]c4ccccc4c3C[C@H]2C1=O [XXVII, (6S,12aS)-2-tert-Butyl-6-(4-chlorophenyl)-2,3,6,7,12,12a-hexahydropyrazino[1’,2’:1,6]pyrido[3,4-b]indole-1,4-dione] | 42% | –
8 | O=C1[C@H]2Cc3c([nH]c4ccccc34)[C@@H](c3ccc(Cl)cc3)N2C(=O)N1c1ccc(Cl)cc1 [XIII, (5R,11aR)-2,5-Bis(4-chlorophenyl)-5,6,11,11a-tetrahydro-1H-imidazo[1’,5’:1,6]pyrido[3,4-b]indole-1,3(2H)-dione] | 22% | –
9 | CC(C)(C)N1CC(=O)N2[C@H](c3ccc(Cl)cc3)c3[nH]c4ccccc4c3C[C@@H]2C1=O [XXV, (6R,12aR)-2-tert-Butyl-6-(4-chlorophenyl)-2,3,6,7,12,12a-hexahydropyrazino[1’,2’:1,6]pyrido[3,4-b]indole-1,4-dione] | 55% | –
10 | O=C1[C@@H]2Cc3c([nH]c4ccccc34)[C@@H](c3ccc(Cl)cc3)N2C(=O)N1c1ccc(Cl)cc1 [XVI, (5R,11aS)-2,5-Bis(4-chlorophenyl)-5,6,11,11a-tetrahydro-1H-imidazo[1’,5’:1,6]pyrido[3,4-b]indole-1,3(2H)-dione] | 84% | IC50 [1]: 1090 nM
11 | CC(C)(C)N1CC(=O)N2[C@@H](c3ccc(Cl)cc3)c3[nH]c4ccccc4c3C[C@@H]2C1=O [XXVI, (6S,12aR)-2-tert-Butyl-6-(4-chlorophenyl)-2,3,6,7,12,12a-hexahydropyrazino[1’,2’:1,6]pyrido[3,4-b]indole-1,4-dione] | 10% | –
12 | COC(=O)[C@@H]1Cc2c([nH]c3ccccc23)[C@H](c2ccc(Cl)cc2)N1C(=O)CCl [XIX, Methyl (1S, 3S)-1-(4-chlorophenyl)-2-(chloroacetyl)-2,3,4,9-tetrahydro-1H-b-carboline-3-carboxylate] | – | % cGMP inhibition (50 μM) ([1]; PDE5, compound at 50 μM, triplicate, TAMRA-cGMP substrate): 6%
13 | O=C1[C@@H]2Cc3c([nH]c4ccccc34)[C@H](c3ccc(Cl)cc3)N2C(=O)N1c1ccc(Cl)cc1 [XV, (5S,11aS)-2,5-Bis(4-chlorophenyl)-5,6,11,11a-tetrahydro-1H-imidazo[1’,5’:1,6]pyrido[3,4-b]indole-1,3(2H)-dione] | 33% | –

Now from value to compound, other results behind:

Row | inhibition at 50 µM [1] | Structure (SMILES) | other results
14 | 102% | CCN1C(=O)[C@@H]2Cc3c([nH]c4ccccc34)[C@@H](c3ccc(Cl)cc3)N2C1=O [VIII, (5R,11aS)-2-Ethyl-5-(4-chlorophenyl)-5,6,11,11a-tetrahydro-1H-imidazo[1’,5’:1,6]pyrido[3,4-b]indole-1,3(2H)-dione] | –
15 | 25% | COC(=O)[C@H]1Cc2c([nH]c3ccccc23)[C@@H](c2ccc(Cl)cc2)N1C(=O)CCl [XVII, Methyl (1R,3R)-1-(4-chlorophenyl)-2-(chloroacetyl)-2,3,4,9-tetrahydro-1H-β-carboline-3-carboxylate] | –
16 | 45% | CCN1CC(=O)N2[C@@H](c3ccc(Cl)cc3)c3[nH]c4ccccc4c3C[C@H]2C1=O [XXIII, (6S,12aS)-2-Ethyl-6-(4-chlorophenyl)-2,3,6,7,12,12a-hexahydropyrazino[1’,2’:1,6]pyrido[3,4-b]indole-1,4-dione] | –
17 | 4% | COC(=O)[C@H]1Cc2c([nH]c3ccccc23)[C@H](c2ccc(Cl)cc2)N1 [II, Methyl (1S,3R)-1-(4-chlorophenyl)-2,3,4,9-tetrahydro-1H-β-carboline-3-carboxylate] | –
18 | 87% | CCN1CC(=O)N2[C@H](c3ccc(Cl)cc3)c3[nH]c4ccccc4c3C[C@H]2C1=O [XXIV, (6R,12aS)-2-Ethyl-6-(4-chlorophenyl)-2,3,6,7,12,12a-hexahydropyrazino[1’,2’:1,6]pyrido[3,4-b]indole-1,4-dione] | IC50 [1]: 1200 nM
19 | 30% | CCN1C(=O)[C@@H]2Cc3c([nH]c4ccccc34)[C@H](c3ccc(Cl)cc3)N2C1=O [VII, (5S,11aS)-2-Ethyl-5-(4-chlorophenyl)-5,6,11,11a-tetrahydro-1H-imidazo[1’,5’:1,6]pyrido[3,4-b]indole-1,3(2H)-dione] | –
20 | 47% | CCN1C(=O)[C@H]2Cc3c([nH]c4ccccc34)[C@H](c3ccc(Cl)cc3)N2C1=O [VI, (5S,11aR)-2-Ethyl-5-(4-chlorophenyl)-5,6,11,11a-tetrahydro-1H-imidazo[1’,5’:1,6]pyrido[3,4-b]indole-1,3(2H)-dione] | –
21 | 85% | CCN1C(=O)[C@H]2Cc3c([nH]c4ccccc34)[C@@H](c3ccc(Cl)cc3)N2C1=O [V, (5R,11aR)-2-Ethyl-5-(4-chlorophenyl)-5,6,11,11a-tetrahydro-1H-imidazo[1’,5’:1,6]pyrido[3,4-b]indole-1,3(2H)-dione] | IC50 [1]: 1100 nM
22 | 6% | COC(=O)[C@H]1Cc2c([nH]c3ccccc23)[C@H](c2ccc(Cl)cc2)N1C(=O)CCl [XVIII, Methyl (1S,3R)-1-(4-chlorophenyl)-2-(chloroacetyl)-2,3,4,9-tetrahydro-1H-β-carboline-3-carboxylate] | –
23 | 83% | CC(C)(C)N1C(=O)[C@@H]2Cc3c([nH]c4ccccc34)[C@@H](c3ccc(Cl)cc3)N2C1=O [XII, (5R,11aS)-2-tert-Butyl-5-(4-chlorophenyl)-5,6,11,11a-tetrahydro-1H-imidazo[1’,5’:1,6]pyrido[3,4-b]indole-1,3(2H)-dione] | IC50 [1]: > 10000 nM
24 | 48% | COC(=O)[C@@H]1Cc2c([nH]c3ccccc23)[C@@H](c2ccc(Cl)cc2)N1 [IV, Methyl (1R,3S)-1-(4-chlorophenyl)-2,3,4,9-tetrahydro-1H-β-carboline-3-carboxylate] | –
25 | 9% | COC(=O)[C@@H]1Cc2c([nH]c3ccccc23)[C@H](c2ccc(Cl)cc2)N1 [III, Methyl (1S,3S)-1-(4-chlorophenyl)-2,3,4,9-tetrahydro-1H-β-carboline-3-carboxylate] | –
26 | 80% | CCN1CC(=O)N2[C@@H](c3ccc(Cl)cc3)c3[nH]c4ccccc4c3C[C@@H]2C1=O [XXII, (6S,12aR)-2-Ethyl-6-(4-chlorophenyl)-2,3,6,7,12,12a-hexahydropyrazino[1’,2’:1,6]pyrido[3,4-b]indole-1,4-dione] | IC50 [1]: 1720 nM
27 | 20% | CC(C)(C)N1C(=O)[C@@H]2Cc3c([nH]c4ccccc34)[C@H](c3ccc(Cl)cc3)N2C1=O [XI, (5S,11aS)-2-tert-Butyl-5-(4-chlorophenyl)-5,6,11,11a-tetrahydro-1H-imidazo[1’,5’:1,6]pyrido[3,4-b]indole-1,3(2H)-dione] | –
28 | 35% | COC(=O)[C@H]1Cc2c([nH]c3ccccc23)[C@@H](c2ccc(Cl)cc2)N1 [I, Methyl (1R,3R)-1-(4 chlorophenyl)-2,3,4,9-tetrahydro-1H-β-carboline-3-carboxylate] | –
29 | 78% | COC(=O)[C@@H]1Cc2c([nH]c3ccccc23)[C@@H](c2ccc(Cl)cc2)N1C(=O)CCl [XX, Methyl (1R,3S)-1-(4-chlorophenyl)-2-(chloroacetyl)-2,3,4,9-tetrahydro-1H-β-carboline-3-carboxylate] | –
